# Measurements: ChEMBL document CHEMBL4513216, “Probing the Open Global Health Chemical Diversity Library for Multistage-Active Starting Points for Next-Generation Antimalarials” (ACS Infect Dis, 2020)
# Assay: Toxicity liver stage against HepG2, at 10uM
# Assay type: cell-based
# Set-up: test concentration 10 uM, cell line HepG2-A16-CD81EGFP
# Conditions: human, HepG2-A16-CD81EGFP cells; read-out: INHIBITION
# Procedure, shortened: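 Uninfected HepG2-A16-CD81EGFP cells, 3 × 10^3 per well, 1536-well, plated on prespotted compound at 10 μM final, parasite-free screening media added to match infected plates; puromycin 10 μM positive, DMSO 0.5% negative; run in parallel with 48 h PbLuc assay at 37 °C, 5% CO2; viability by CellTiter-Glo luminescence, normalized to controls.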
row,Compound,cytotoxicity at 10 µM
1,CCS(=O)(=O)N1CC(=O)N(CCCc2ccccc2)CC(O)C1 (stereo unspecified),-5.64%
2,CCCC1CN(CCOC)C(=O)c2cccnc2O1 (stereo unspecified),5.42%
3,CC(C)CCNC(=O)c1ccc(-n2cnc3ccccc3c2=O)cc1,-6.17%
4,Cc1cc(NCCO)nc2[nH]nc(N)c12,-51.7%
5,CC(=O)c1c(C)nn(CC(=O)Nc2ccc(F)cc2)c1C,-72%
6,CC(C)OC(=O)CN1N=C(C(=O)N2CCCC2)S(=O)(=O)c2ccccc21,-2.93%
7,O=C(NCc1nc2ccccc2[nH]1)c1cnn2c1OCCC2,0.0962%
8,CC(NC(=O)C1CN(c2ncnc3c2nnn3C)C1)c1ccccc1 (stereo unspecified),2.8%
9,CC(=O)N1CC(c2ncn(C(C)C)n2)c2cc(C(=O)NC(C)C)ccc21 (stereo unspecified),8.22%
10,O=C(c1ccco1)N1CCc2onc(CN3CCCC3)c2C1,4.38%
11,O=C(c1ccccn1)N1CC[C@H]2C(=O)N(c3ccsc3)CCO[C@H]2C1,11.6%
12,Cc1cnc(C(=O)N2CCC3(CC2)C(=O)NCCN3CC(C)C)cn1,8.52%
13,Cc1cccn2c(=O)cc(OC(=O)c3ccccc3Cl)nc12,10.7%
14,O=C(N1CCOCC1)N1CCc2ncnc(NC3CC3)c2CC1,-20.9%
15,Cc1cccc(CN2C[C@@H]3CN(C(=O)c4ccsc4)C[C@@H]3C2=O)c1,-18.8%
16,Cc1cc(NC(=O)CCn2nc(C)c3ccccc32)n(C)n1,3.4%
17,CCN(CC)C(=O)CSc1nc2cc(C)nc-2c(O)n1Cc1ccco1,3.49%
18,Cc1nn(C)cc1S(=O)(=O)N(CCc1ccccc1)Cc1ccn(C)n1,1.43%
19,CCc1c(C)nn2c(O)cc(C3CCN(C(=O)C4CC4)C3)nc12 (stereo unspecified),1.97%
20,CNc1cc(C2CN(C(=O)c3cscn3)CCO2)nc(C)n1 (stereo unspecified),9.49%
21,COc1cc2c(cc1CN1CCc3sccc3C1C)OCO2 (stereo unspecified),7.01%
22,CC(C)C(=O)N1CCCC1c1nc(N(C)C)ncc1-c1ccc(Cl)cc1 (stereo unspecified),20.1%
23,Cc1cc(N2CCOC(c3ccncn3)C2)ncn1 (stereo unspecified),2.91%

row,Compound,cytotoxicity at 10 µM
1,Cc1nccc(CC2COCCN(c3cnccn3)C2)n1 (stereo unspecified),0.933%
2,CC(=O)N1CCCC1c1cc(Nc2nnc(C)s2)nc(C)n1 (stereo unspecified),-18.2%
3,O=S1(=O)NC(C2CCN(Cc3ccccn3)CC2)Nc2ccccc21 (stereo unspecified),-33.6%
4,Cc1cc(C(F)(F)F)c2c(C3CCCN(C(=O)C4CC4)C3)noc2n1 (stereo unspecified),-25.1%
5,O=C1NC2(Cc3ccccc31)CN(CC1CCNCC1)C2,10.8%
6,CN(C)c1ccc(C(=O)N2CCCc3cc(OC(F)(F)F)ccc32)cn1,-45.9%
7,CCc1ccc2c(c1)C(CCNC(=O)CCc1ccsc1)C(=O)N2 (stereo unspecified),-41.5%
8,C1CC(CN2CCCCC2C2OCCO2)C1 (stereo unspecified),-12.8%
9,Cc1cc(N(Cc2cccs2)C2CC2)n2nc(C(F)(F)F)nc2n1,-2.1%
10,O=S(=O)(c1cc(F)ccc1N1CC(n2cccn2)C1)C(F)(F)F,11.3%
11,COc1cccc(CC2CCCN2Cc2nccn2C)c1 (stereo unspecified),-6.16%
12,COC(=O)CC(NC(=O)CCn1cccn1)c1ccc(C)cc1 (stereo unspecified),3.28%
13,Cc1cc(C)cc(C(C)NCc2nnc(C)s2)c1 (stereo unspecified),-5.77%
14,COc1ccc(CN(C)Cc2c(C)noc2C)c(Br)c1OC,-0.2%
15,Cc1noc(NCc2ccc(F)cc2)n1,-5.92%
16,CN(C)c1cccc(C2CCCN2Cc2nnnn2C2CC2)c1 (stereo unspecified),5.15%
17,COc1cc(CNCCc2cc(F)cc3c2OCOC3)cc(OC)c1,-1.51%
18,CSC(C)CC(=O)N1CCC(n2ccnn2)CC1 (stereo unspecified),-47.9%
19,O=C(NS(=O)(=O)c1cnn(-c2ccccc2F)c1)c1ccco1,-8.86%
20,Cc1ccc(N(C)Cc2nnnn2C2CC2)c(C)c1,8.81%
21,O=C(CN1CCOc2ccc(Cl)cc21)NCCCn1cccn1,-0.174%
22,Cc1cc(NC(=O)CSc2nc(=O)ccn2C(C)C)no1,0.841%
23,COC(=O)CCCNC(=O)Nc1ccccc1OC,6.45%

row,Compound,cytotoxicity at 10 µM
1,CCCNC(=O)c1cccc2ncccc12,-50.3%
2,COc1ccccc1C(C)CC(=O)N1CCN(S(N)(=O)=O)CC1 (stereo unspecified),-51.3%
3,N#Cc1cc(F)ccc1Cn1cnc(C2CCC2)cc1=O,-5.32%
4,CCc1nc(CC(=O)NCC2(C(N)=O)CCOCC2)cs1,-9.92%
5,CCCN1CCC(NC(=O)NCCc2nc(CC)c(C)s2)CC1,-19%
6,Cc1cc(S(=O)(=O)N2CCCc3ccc(F)cc32)sc1C(=O)O,18.1%
7,Cn1ccnc1SCc1nc(C(C)(C)NC(=O)OC(C)(C)C)no1,-0.679%
8,Cn1cnc(S(=O)(=O)N2CCCC2)c1Cl,15.1%
9,CCNS(=O)(=O)c1ccc(C)c(C(=O)N(C)Cc2ccco2)c1,0.685%
10,CN(Cc1ccccc1Br)C(=O)Cn1nc(-c2ccc(F)cc2)oc1=O,9.46%
11,Cc1nn(C(C)C)c(C)c1NC(=O)c1ccncc1,-17.3%
12,CCn1ccnc1CN1CCN(Cc2ccccn2)CC1C (stereo unspecified),14.3%
13,Cc1nc(CN2CCC23CCN(Cc2ccoc2)CC3)cs1,-109%
14,CC(C)N(C)Cc1cc(=O)n2c(n1)CN(C(=O)c1ccc[nH]1)CCC2,-105%
15,CCOc1ccc(OCc2nc3c(c(=O)[nH]2)CCNC3)cc1,8.55%
16,O=C(c1cn2cc(Cl)cnc2n1)N1CCOCC(O)(CN2CCCC2)C1 (stereo unspecified),-8.42%
17,OC1(CN2CCCC2)COCCN(c2nnc(-c3ccccc3)s2)C1 (stereo unspecified),-10.1%
18,CC1(C)CN(S(=O)(=O)N2CCOCC2)CC1c1ccccc1 (stereo unspecified),1.69%
19,CN(Cc1n[nH]c2c1CCC2)c1nc(C2CCCC2)nc2c1CNC2,-3.86%
20,CCc1nc2c(N3CCC4(CC3)CC(=O)N(CC)C4)ncnc2o1,-3.2%
21,Cc1nnc(NCCn2nc(C)c(Cl)c2C)o1,1.91%
22,COc1ccc(NC(=O)c2ccc(CN3CC[C@H](O)C3)cc2)c(OC)n1,6.21%
23,O=C1CCCCN1CCCC(=O)N1CCC2(CC1)[C@H](O)C[C@@H]2O,1.12%

row,Compound,cytotoxicity at 10 µM
1,CN(C)c1nc2c(c(N(C)Cc3n[nH]c4c3CCCCC4)n1)CCNC2,2.95%
2,Cc1ccc([C@@H]2CN(C(=O)c3cc[nH]c3)C[C@H]2NC(=O)C2CC2)cc1,-7.59%
3,CCc1nc(CN(C)C(=O)c2cc(NC(C)=O)ccc2Cl)no1,-1.71%
4,Cc1cnccc1NCCn1ccnc1C1CCCCC1,-4.2%
5,Cc1ccc(OC2(C(=O)O)CCN(C(=O)c3ccsc3)CC2)cn1,-4.09%
6,O=C1NCCCc2[nH]c(C3CCCN(C(=O)C4CC4)C3)nc21 (stereo unspecified),3.55%
7,Cc1nc[nH]c1CNCc1cccnc1N(C)C1CCCCC1,5.32%
8,CC(O)CN1CC2(CCC1=O)CCN(C(=O)c1cnn(C)c1)CC2 (stereo unspecified),3.74%
9,CCOC(=O)N1CCC(NCC2CCN(c3cnn(C)c(=O)c3)C2)CC1 (stereo unspecified),8.39%
10,CCCN(CCO)C(=O)C1CCC(=O)N(Cc2ccc(Cl)cc2)C1 (stereo unspecified),10.4%
11,COc1ccc(Cc2ncc3c(n2)CN(C(=O)C2COCCO2)C3)cc1 (stereo unspecified),-0.579%
12,Cc1cc2nc(-c3ccccc3)cc(NCC3CCCOC3)n2n1 (stereo unspecified),-3.54%
13,CCCOCC(=O)N1CCc2c(cccc2S(=O)(=O)N2CCOCC2)C1,2.71%
14,COCc1cc(N(C)CCc2c(C)n[nH]c2C)ncn1,0.681%
15,CC(=O)N1CCOC(CNC(=O)c2cccc(CCC(C)(C)O)c2)C1 (stereo unspecified),0.303%
16,Cc1oc(-c2cccc(F)c2)nc1CN1CCOCS1(=O)=O,2.74%
17,COc1ccc(CC2(CO)CCN(c3cc(N)ncn3)CC2)cc1,-12.9%
18,COCc1cc(NCCc2ccccn2)n2nccc2n1,-0.464%
19,COCCN1CCC(CN(CC2CCCO2)C(=O)COC)CC1 (stereo unspecified),-21.1%
20,Cn1c(Cn2ccnc2)nnc1C1CCCN(C2CCCCC2)C1 (stereo unspecified),-13.2%
21,CCn1ccnc1CN1CCC(CNC(=O)c2ccc(C)nc2)C1 (stereo unspecified),-8.8%
22,Nc1nccc(NCc2cc3n(n2)CCCN(C2CCCCC2)C3)n1,-16%
23,CCCc1cc(CNC(=O)C2CCOc3ccccc3C2)on1 (stereo unspecified),-3.8%

row,Compound,cytotoxicity at 10 µM
1,Cc1cnn(C2CN(CC(=O)NCc3ccccn3)C2)c1,-10.9%
2,N#Cc1ccc(CN2CCC(c3ccnn3CCO)CC2)cc1,-1.72%
3,Cc1cc(C2CCCN2CC(=O)N(CCC#N)c2ccccc2F)on1 (stereo unspecified),-1.5%
4,CCN(CC)Cc1ccc(C(=O)N2CCN(CC(C)O)CC2)cc1 (stereo unspecified),-12.6%
5,Cc1cc(CN2CCOC(CN(C)c3cccnn3)C2)no1 (stereo unspecified),8.23%
6,CN(C)C[C@H]1OC[C@@H]2CCN(S(=O)(=O)c3ccccc3)C[C@@H]21,1.44%
7,Cc1nc(CC(=O)N2CCC(c3nn(C)c4ncccc34)CC2)cs1,-18.9%
8,CCOC1COC2(CCN(CC3CC3)CC2)C1 (stereo unspecified),-106%
9,Cc1ccc(NCc2cn3c(n2)CN(Cc2ccoc2)CC3)nn1,9.43%
10,O=C(c1ccc(F)cc1)N1CCC2(CCCN2CC2CC2)CC1,5.05%
11,COCC(=O)NCc1cc(=O)n2c(n1)CN(CC1CC1)CCC2,-88.5%
12,c1cncc(CO[C@H]2CN(Cc3ccco3)[C@@H]3COC[C@H]23)c1,-101%
13,Cc1nc[nH]c1CN1CCc2nc3scc(C)c3c(=O)n2CC1,-35.7%
14,O=C(c1cc[nH]n1)N1CC[C@@H]2CN(Cc3ccncc3)S(=O)(=O)[C@@H]2CC1,10.5%
15,COCCC(=O)N1C[C@H]2CN(Cc3cccc(C)n3)C(=O)[C@H]2C1,4.4%
16,CC(C)CC(=O)N1CC[C@H]2N(C)CC[C@@]2(C(=O)Nc2cccnc2)CC1,-96.9%
17,O=C(NCc1cc(=O)n2c(n1)CN(CC1CCOC1)CCC2)C1CC1 (stereo unspecified),-11.2%
18,O=C([C@@H]1C[C@@H]2CCN(Cc3ccoc3)C[C@H]2O1)N1CCCC1,-101%
19,c1ccc(CN2CCO[C@H]3[C@H](OCCN4CCCC4)CC[C@@H]32)nc1,-1.5%
